The source of these data is ChEMBL document CHEMBL1152935, “Synthesis and structure-activity relationships of radicicol derivatives and WNT-5A expression inhibitory activity” (Bioorg Med Chem, 2009).

A word on the IC50: it is the concentration that gives 50% inhibition.

Molecules are shown by their SMILES. Some results are limits rather than exact numbers.

Data set [1] in a line: Inhibition of WNT5A mRNA expression in human dermal papilla cells after 24 hrs by quantigene assay. It is filed as functional, cell-based. The procedure, abridged:
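Human dermal papilla cells (gift, fifth subculture) in MEM with 12% FBS, seeded at 1 × 10⁴ cells/well, cultured overnight, then exposed 24 h to compounds or no-compound medium. WNT-5A mRNA quantified by branched-DNA QuantiGene: lysates on capture plate, WNT-5A probes 53 °C 20 h, amplifier then alkaline phosphatase probe each 46 °C 1 h, Lumi-Phos Plus 46 °C 30 min, luminescence read. IC50 reported.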

Data set [2] can be described thus: Cytotoxicity against human dermal papilla cells by Alamar blue assay. The data set is classed as cell-based. The conditions noted are these: read-out: TC50 (the source's name). The procedure, abridged:
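Dermal papilla cells seeded at 5 × 10³ cells/well, grown 16 h in MEM with 12% FBS, then given medium with or without test compounds for 24 h. Medium swapped for one containing 10% Alamar Blue and cells cultured 4 h more; fluorescence read at Ex 544 nm/Em 590 nm. TC50 reported.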
Background: Resazurin is reduced to fluorescent resorufin, in cell work by metabolically active cells.

Data set [3] is described as follows: Inhibition of HSP90.

`C[C@@H]1C[C@H]2O[C@@H]2CCCC[C@H](O)Cc2c(Cl)c(O)cc(O)c2C(=O)O1` yielded an IC50 in data set [1] (Homo sapiens, 24 h) of 5.89 µM. Further, in data set [2], the CC50 was over 100 µM. The matching figures for `C[C@@H]1C[C@H]2O[C@@H]2CC/C=C/[C@@H](O)Cc2c(Cl)c(O)cc(O)c2C(=O)O1`: over 100 µM and over 100 µM. The compound `C[C@@H]1C[C@H]2O[C@@H]2C/C=C/C[C@@H](O)Cc2c(Cl)c(O)cc(O)c2C(=O)O1` came in with an IC50 in data set [1] (Homo sapiens, 24 h) of over 50 µM.

In data set [1] (Homo sapiens, 24 h), `C[C@@H]1C[C@H]2O[C@@H]2CC/C=C/[C@H](O)Cc2c(Cl)c(O)cc(O)c2C(=O)O1` displayed an IC50 of 1.89 µM. Moreover, in data set [2], the CC50 was over 100 µM. Turning to `C[C@@H]1C[C@H]2O[C@@H]2CCCC[C@@H](O)Cc2c(Cl)c(O)cc(O)c2C(=O)O1`, in data set [1] (Homo sapiens, 24 h), the IC50 was over 100 µM. In data set [2], the CC50 is over 100 µM.

As to `C[C@@H]1C[C@H]2O[C@@H]2C/C=C/C[C@H](O)Cc2c(Cl)c(O)cc(O)c2C(=O)O1`, the IC50 in data set [1] (Homo sapiens, 24 h) is over 50 µM. For the compound `C[C@@H]1C/C=C/CC/C=C/[C@H](O)Cc2cc(O)cc(O)c2C(=O)O1`, the IC50 in data set [1] (Homo sapiens, 24 h) is over 50 µM.

On to `CC(=O)S[C@@H]1/C=C\CC(=O)Cc2c(Cl)c(O)cc(O)c2C(=O)O[C@H](C)C[C@H]2O[C@@H]21`, for which, in data set [1] (Homo sapiens, 24 h), the IC50 was determined as 0.5 µM. For the same compound, the CC50 in data set [2] was over 100 µM.

As for `COc1cc(O)c2c(c1Cl)C[C@@H](O)/C=C/CC[C@H]1O[C@@H]1C[C@@H](C)OC2=O`, the IC50 in data set [1] (Homo sapiens, 24 h) is over 100 µM.

`C[C@@H]1C[C@H]2O[C@@H]2/C=C\C=C\[C@H](O)Cc2c(Cl)c(O)cc(O)c2C(=O)O1`: in data set [1] (Homo sapiens, 24 h), the IC50 came to 2.07 µM. Further, in data set [2], the CC50 is over 100 µM.

Consider `C[C@@H]1C[C@@H](O)CC/C=C/CC(=O)Cc2c(Cl)c(O)cc(O)c2C(=O)O1`, for which, in data set [1] (Homo sapiens, 24 h), the IC50 was over 50 µM. The same measure, in the same setting: to `C[C@@H]1C[C@@H](O)CCCCCC(=O)Cc2c(Cl)c(O)cc(O)c2C(=O)O1` belongs over 50 µM; to `C[C@@H]1CC(O)C2C=CC(CC(=O)Cc3c(Cl)c(O)cc(O)c3C(=O)O1)O2` (stereo partly drawn), over 50 µM.

`C[C@@H]1C[C@H]2O[C@@H]2C/C=C/CC(=O)Cc2c(Cl)c(O)cc(O)c2C(=O)O1`: in data set [1] (Homo sapiens, 24 h), the IC50 is 7.69 µM. The CC50 in data set [2] is over 100 µM. The matching figures for `CO/N=C1/C=C/C=C\[C@H]2O[C@@H]2C[C@@H](C)OC(=O)c2c(O)cc(O)c(Cl)c2C1`: 1.22 µM and over 100 µM. In the same order, the values of `C[C@@H]1C[C@H]2O[C@@H]2CC/C=C/[C@H](O)Cc2cc(O)cc(O)c2C(=O)O1` are 13.2 µM and over 100 µM. The matching figures for `C[C@@H]1C[C@H]2O[C@@H]2C(Sc2ccccc2)/C=C\CC(=O)Cc2c(Cl)c(O)cc(O)c2C(=O)O1` (stereo partly drawn): 0.27 µM and over 50 µM. For the compound `COc1cc(OC)c2c(c1Cl)C[C@@H](O)/C=C/CC[C@H]1O[C@@H]1C[C@@H](C)OC2=O`, the IC50 in data set [1] (Homo sapiens, 24 h) is over 100 µM.

In the case of `CC(=O)Oc1cc(OC(C)=O)c2c(c1Cl)CC(OC(C)=O)/C=C/CC[C@H]1O[C@@H]1C[C@@H](C)OC2=O` (stereo partly drawn), the IC50 in data set [1] (Homo sapiens, 24 h) was over 100 µM. `C[C@@H]1C[C@H]2O[C@@H]2[C@H](Sc2ccccc2)CCCC(=O)Cc2c(Cl)c(O)cc(O)c2C(=O)O1` displayed an IC50 in data set [1] (Homo sapiens, 24 h) of over 50 µM. Also, the CC50 in data set [2] was over 50 µM.

In data set [1] (Homo sapiens, 24 h), `C[C@@H]1CCCCCCCC(=O)Cc2cc(O)cc(O)c2C(=O)O1` displayed an IC50 of over 50 µM. Still for that read-out and setting: to `C[C@@H]1C[C@@H](O)[C@@H](O)/C=C\C=C\C(=O)Cc2c(Cl)c(O)cc(O)c2C(=O)O1` belongs over 50 µM. As for `C[C@@H]1C[C@H]2O[C@@H]2\C=C/C=C/C(=N\OCc2ccccc2)Cc2c(Cl)c(O)cc(O)c2C(=O)O1`, the IC50 in data set [1] (Homo sapiens, 24 h) was determined as 0.51 µM. Besides, the CC50 in data set [2] came out at 65.6 µM. In turn, `C[C@@H]1C/C=C/CC/C=C/[C@@H](O)Cc2cc(O)cc(O)c2C(=O)O1` had an IC50 in data set [1] (Homo sapiens, 24 h) of over 50 µM. Consider `CO\N=C1/C=C/C=C\[C@H]2O[C@@H]2C[C@@H](C)OC(=O)c2c(O)cc(O)c(Cl)c2C1`, for which half-maximal inhibition in data set [1] (Homo sapiens, 24 h) (IC50) required 0.15 µM. Moreover, in data set [2], the CC50 is over 100 µM. With `C[C@@H]1C[C@H]2S[C@@H]2/C=C\C=C\C(=O)Cc2c(Cl)c(O)cc(O)c2C(=O)O1`, the IC50 in data set [1] (Homo sapiens, 24 h) was 9.13 µM. Further, in data set [2], the CC50 came out at 28.2 µM. In the case of `C[C@@H]1C[C@H]2O[C@@H]2\C=C/C=C/C(=N/OCc2ccccc2)Cc2c(Cl)c(O)cc(O)c2C(=O)O1`, in data set [1] (Homo sapiens, 24 h), the midpoint of inhibition, the IC50, lay at 0.06 µM. For the same compound, the CC50 in data set [2] was determined as 42.1 µM.

The compound `C[C@@H]1C[C@@H](O)C/C=C\CCC(=O)Cc2c(Cl)c(O)cc(O)c2C(=O)O1` returned an IC50 in data set [1] (Homo sapiens, 24 h) of over 50 µM. `C[C@@H]1C[C@H]2OC(=O)O[C@H]2/C=C\C=C\C(=O)Cc2c(Cl)c(O)cc(O)c2C(=O)O1` displayed a half-inhibitory concentration (IC50) in data set [1] (Homo sapiens, 24 h) of 15.7 µM. The CC50 in data set [2] was determined as 28.1 µM.

In data set [1] (Homo sapiens, 24 h), `CC(=O)S[C@@H]1/C=C/CC(=O)Cc2c(Cl)c(O)cc(O)c2C(=O)O[C@H](C)C[C@H]2O[C@@H]21` yielded an IC50 of 2.34 µM. For the same compound, the CC50 in data set [2] was over 100 µM. Regarding `C[C@@H]1C[C@@H](O)[C@H](Cl)/C=C\C=C\C(=O)Cc2c(Cl)c(O)cc(O)c2C(=O)O1`, in data set [1], the IC50 is over 50 µM. With `C[C@@H]1C[C@H]2O[C@@H]2\C=C/C=C/C(=N\O)Cc2c(Cl)c(O)cc(O)c2C(=O)O1`, in data set [1] (Homo sapiens, 24 h), the half-maximal inhibitory concentration (IC50) was 0.26 µM. Further, the CC50 in data set [2] worked out at 89.5 µM. In data set [1], `C[C@@H]1C[C@@H](O)C(Cl)/C=C\C=C\C(=O)Cc2c(Cl)c(O)cc(O)c2C(=O)O1` (single isomer, unassigned) had an IC50 of 13.3 µM. Also, the CC50 in data set [2] is 42 µM. Regarding `COc1cc(OC)c2c(c1Cl)CC(=O)/C=C/C=C\[C@H]1O[C@@H]1C[C@@H](C)OC2=O` [DIMETHYL RADICICOL], the IC50 in data set [1] (Homo sapiens, 24 h) is 3.76 µM. Moreover, the CC50 in data set [2] is 8.4 µM.

For `C[C@@H]1C[C@H]2O[C@@H]2CC/C=C/C(=O)Cc2cc(O)cc(O)c2C(=O)O1` [MONOCILLIN III], the IC50 in data set [1] (Homo sapiens, 24 h) worked out at 9.43 µM. In addition, the CC50 in data set [2] came to 28.9 µM. The matching figures for `C[C@@H]1C[C@H]2O[C@@H]2/C=C\C=C\C(=O)Cc2cc(O)cc(O)c2C(=O)O1` [MONOCILLIN I]: 1.93 µM and 2.9 µM. Consider `C[C@H]1C[C@H]2O[C@@H]2CC/C=C/C(=O)Cc2c(Cl)c(O)cc(O)c2C(=O)O1` [POCHONIN A], for which the IC50 in data set [1] (Homo sapiens, 24 h) came to 2.64 µM; in data set [3], 0.09 µM. The CC50 in data set [2] stood at 57.3 µM. Take `CC(=O)Oc1cc(OC(C)=O)c2c(c1Cl)CC(=O)/C=C/C=C\[C@H]1O[C@@H]1C[C@@H](C)OC2=O` [RADICICOL DIACETATE]: the IC50 in data set [1] (Homo sapiens, 24 h) was 0.3 µM. Further, the CC50 in data set [2] was 29.1 µM.

Compound `C[C@@H]1C[C@H]2O[C@@H]2/C=C\C=C\C(=O)Cc2c(Cl)c(O)cc(O)c2C(=O)O1` [RADICICOL] came in with an IC50 in data set [1] (Homo sapiens, 24 h) of 0.19 µM. Moreover, the CC50 in data set [2] amounted to 15.3 µM.

As for `C[C@@H]1C[C@H]2O[C@@H]2CCCCC(=O)Cc2cc(O)cc(O)c2C(=O)O1` [TETRAHYDROMONOCILLIN I], the IC50 in data set [1] (Homo sapiens, 24 h) came out at 15 µM. Take `C[C@@H]1C[C@H]2O[C@@H]2CCCCC(=O)Cc2c(Cl)c(O)cc(O)c2C(=O)O1` [TETRAHYDRORADICICOL]: the IC50 in data set [1] (Homo sapiens, 24 h) is 2.24 µM. For the same compound, in data set [2], the CC50 was over 100 µM.
